Laboratory results from ChEMBL document CHEMBL4680175, “Sulfonamide-based ring-fused analogues for CAN508 as novel carbonic anhydrase inhibitors endowed with antitumor activity: Design, synthesis, and in vitro biological evaluation” (Eur J Med Chem, 2020).

Columns and labels:
NCI-H322M = assay: Antitumor activity against human NCI-H322M cells assessed as cell growth inhibition at 10 uM incubated for 48 hrs by sulforhodamine B assay; assay type: functional; settings: read-out: GI
How it was run: (§1)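 NCI Drug Evaluation Branch protocol: primary single-dose screen at 10 μM across a 57-line human cancer panel. Drug exposure is 48 h. Cell growth and viability are read by sulforhodamine B assay. Data are given as a mean graph of percent growth of treated cells and reported as percentage growth inhibition (GI%).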

SF-295 = assay: Antitumor activity against human SF295 cells assessed as cell growth inhibition at 10 uM incubated for 48 hrs by sulforhodamine B assay; assay type: functional; settings: read-out: GI; how it was run: as §1
A498 = assay: Antitumor activity against human A498 cells assessed as cell growth inhibition at 10 uM incubated for 48 hrs by sulforhodamine B assay; assay type: functional; settings: read-out: GI; how it was run: as §1
MDA-MB-435 = assay: Antitumor activity against human MDA-MB-435 cells assessed as cell growth inhibition at 10 uM incubated for 48 hrs by sulforhodamine B assay; assay type: functional; settings: read-out: GI; how it was run: as §1
A549 = assay: Antitumor activity against human A549/ATCC cells assessed as cell growth inhibition at 10 uM incubated for 48 hrs by sulforhodamine B assay; assay type: functional; settings: read-out: GI; how it was run: as §1
OVCAR-5 = assay: Antitumor activity against human OVCAR-5 cells assessed as cell growth inhibition at 10 uM incubated for 48 hrs by sulforhodamine B assay; assay type: functional; settings: read-out: GI; how it was run: as §1
HT-29 = assay: Antitumor activity against human HT-29 cells assessed as cell growth inhibition at 10 uM incubated for 48 hrs by sulforhodamine B assay; assay type: functional; settings: read-out: GI; how it was run: as §1
MCF7 [1] = assay: Antiproliferative activity against human MCF7 cells measured after 48 hrs under CoCl2-induced hypoxic condition by MTT assay; assay type: functional, cell-based; settings: MCF7, 48 h
OVCAR-4 = assay: Antitumor activity against human OVCAR-4 cells assessed as cell growth inhibition at 10 uM incubated for 48 hrs by sulforhodamine B assay; assay type: functional; settings: read-out: GI; how it was run: as §1
MDA-MB-468 [2] = assay: Antiproliferative activity against human MDA-MB-468 cells measured after 48 hrs under CoCl2-induced hypoxic condition by MTT assay; assay type: functional, cell-based; settings: MDA-MB-468, 48 h
NCI-H226 = assay: Antitumor activity against human NCI-H226 assessed as cell growth inhibition at 10 uM incubated for 48 hrs by sulforhodamine B assay; assay type: functional; settings: read-out: GI; how it was run: as §1
SW-620 = assay: Antitumor activity against human SW620 cells assessed as cell growth inhibition at 10 uM incubated for 48 hrs by sulforhodamine B assay; assay type: functional; settings: read-out: GI
How it was run: (§2)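 NCI one-dose screen: 57-cell-line panel exposed at 10 μM for 48 h, Drug Evaluation Branch protocol. Growth and viability read by sulforhodamine B; data given as percent growth inhibition from the mean-graph of percent growth of treated cells.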

EKVX = assay: Antitumor activity against human EKVX cells assessed as cell growth inhibition at 10 uM incubated for 48 hrs by sulforhodamine B assay; assay type: functional; settings: read-out: GI; how it was run: as §1
HCC 2998 = assay: Antitumor activity against human HCC2998 cells assessed as cell growth inhibition at 10 uM incubated for 48 hrs by sulforhodamine B assay; assay type: functional; settings: read-out: GI; how it was run: as §1
RXF 393 = assay: Antitumor activity against human RXF 393 cells assessed as cell growth inhibition at 10 uM incubated for 48 hrs by sulforhodamine B assay; assay type: functional; settings: read-out: GI; how it was run: as §1
MCF7 [3] = assay: Antiproliferative activity against human MCF7 cells measured after 48 hrs under normoxic condition by MTT assay; assay type: functional, cell-based; settings: MCF7, 48 h
MDA-MB-468 [4] = assay: Antiproliferative activity against human MDA-MB-468 cells measured after 48 hrs under normoxic condition by MTT assay; assay type: functional, cell-based; settings: MDA-MB-468, 48 h
SR = assay: Antitumor activity against human SR cells assessed as cell growth inhibition at 10 uM incubated for 48 hrs by sulforhodamine B assay; assay type: functional; settings: read-out: GI; how it was run: as §2
SK-MEL-28 = assay: Antitumor activity against human SK-MEL-28 cells assessed as cell growth inhibition at 10 uM incubated for 48 hrs by sulforhodamine B assay; assay type: functional; settings: read-out: GI; how it was run: as §1
786-0 = assay: Antitumor activity against human 786-0 cells assessed as cell growth inhibition at 10 uM incubated for 48 hrs by sulforhodamine B assay; assay type: functional; settings: read-out: GI; how it was run: as §1
ACHN = assay: Antitumor activity against human ACHN cells assessed as cell growth inhibition at 10 uM incubated for 48 hrs by sulforhodamine B assay; assay type: functional; settings: read-out: GI; how it was run: as §1
IGROV-1 = assay: Antitumor activity against human IGROV1 cells assessed as cell growth inhibition at 10 uM incubated for 48 hrs by sulforhodamine B assay; assay type: functional; settings: read-out: GI; how it was run: as §1
M14 = assay: Antitumor activity against human M14 cells assessed as cell growth inhibition at 10 uM incubated for 48 hrs by sulforhodamine B assay; assay type: functional; settings: read-out: GI; how it was run: as §1
TK-10 = assay: Antitumor activity against human TK-10 cells assessed as cell growth inhibition at 10 uM incubated for 48 hrs by sulforhodamine B assay; assay type: functional; settings: read-out: GI; how it was run: as §2
UACC-62 = assay: Antitumor activity against human UACC-62 cells assessed as cell growth inhibition at 10 uM incubated for 48 hrs by sulforhodamine B assay; assay type: functional; settings: read-out: GI; how it was run: as §2
HL-60(TB) = assay: Antitumor activity against human HL-60(TB) cells assessed as cell growth inhibition at 10 uM incubated for 48 hrs by sulforhodamine B assay; assay type: functional; settings: read-out: GI
How it was run: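 Single-dose NCI-60-type screen of 57 human cancer cell lines at 10 μM under the NCI Drug Evaluation Branch protocol. Drugs exposed for 48 h; growth and viability read by sulforhodamine B assay. Data given as mean-graph percent growth of treated cells, expressed as percent growth inhibition.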

OVCAR-8 = assay: Antitumor activity against human OVCAR-8 cells assessed as cell growth inhibition at 10 uM incubated for 48 hrs by sulforhodamine B assay; assay type: functional; settings: read-out: GI; how it was run: as §1
NCI-H23 = assay: Antitumor activity against human NCI-H23 cells assessed as cell growth inhibition at 10 uM incubated for 48 hrs by sulforhodamine B assay; assay type: functional; settings: read-out: GI; how it was run: as §1
SNB-19 = assay: Antitumor activity against human SNB-19 cells assessed as cell growth inhibition at 10 uM incubated for 48 hrs by sulforhodamine B assay; assay type: functional; settings: read-out: GI; how it was run: as §1
SK-OV-3 = assay: Antitumor activity against human SK-OV-3 cells assessed as cell growth inhibition at 10 uM incubated for 48 hrs by sulforhodamine B assay; assay type: functional; settings: read-out: GI; how it was run: as §1
UACC-257 = assay: Antitumor activity against human UACC-257 cells assessed as cell growth inhibition at 10 uM incubated for 48 hrs by sulforhodamine B assay; assay type: functional; settings: read-out: GI; how it was run: as §2
HCT-15 = assay: Antitumor activity against human HCT15 cells assessed as cell growth inhibition at 10 uM incubated for 48 hrs by sulforhodamine B assay; assay type: functional; settings: read-out: GI; how it was run: as §1
COLO 205 = assay: Antitumor activity against human COLO205 cells assessed as cell growth inhibition at 10 uM incubated for 48 hrs by sulforhodamine B assay; assay type: functional; settings: read-out: GI; how it was run: as §1

SMILES | inhibition of growth at 10 µM (NCI-H322M) | inhibition of growth at 10 µM (A498) | inhibition of growth at 10 µM (MDA-MB-435) | inhibition of growth at 10 µM (A549) | inhibition of growth at 10 µM (OVCAR-5) | inhibition of growth at 10 µM (HT-29) | inhibition of growth at 10 µM (OVCAR-4) | inhibition of growth at 10 µM (SW-620) | inhibition of growth at 10 µM (EKVX) | inhibition of growth at 10 µM (HCC 2998) | inhibition of growth at 10 µM (RXF 393) | inhibition of growth at 10 µM (SR) | inhibition of growth at 10 µM (SK-MEL-28) | inhibition of growth at 10 µM (786-0) | inhibition of growth at 10 µM (ACHN) | inhibition of growth at 10 µM (IGROV-1) | inhibition of growth at 10 µM (M14) | inhibition of growth at 10 µM (TK-10) | inhibition of growth at 10 µM (UACC-62) | inhibition of growth at 10 µM (HL-60(TB)) | other results
N#Cc1c(-c2ccc(Br)cc2)nc2c(/N=N/c3ccc(S(N)(=O)=O)cc3)c(N)nn2c1N | 25% | 35% | 44% | 32% | 28% | 57% | 39% | 56% | 29% | 38% | 58% | 59% | 37% | 30% | 29% | 59% | 59% | 27% | 28% | 62% | inhibition of growth at 10 µM (SF-295): 38%; IC50 (MCF7 [1]): 7.56 µM; IC50 (MDA-MB-468 [2]): 10 µM; inhibition of growth at 10 µM (NCI-H226): 34%; IC50 (MCF7 [3]): 4.77 µM; IC50 (MDA-MB-468 [4]): 6.81 µM; inhibition of growth at 10 µM (OVCAR-8): 53%; inhibition of growth at 10 µM (NCI-H23): 36%; inhibition of growth at 10 µM (SNB-19): 38%
Nc1nn2cc(-c3ccc(Br)cc3)[nH]c2c1/N=N/c1ccc(S(N)(=O)=O)cc1 | 65% | 83% | 46% | 51% | 24% | 34% | 43% | 48% | 21% | 33% | 55% | 54% | 32% | 56% | 76% | 72% | 61% | 50% | 47% | 36% | inhibition of growth at 10 µM (SK-OV-3): 82%; inhibition of growth at 10 µM (UACC-257): 21%; inhibition of growth at 10 µM (HCT-15): 63%; inhibition of growth at 10 µM (OVCAR-8): 37%; inhibition of growth at 10 µM (NCI-H23): 30%; inhibition of growth at 10 µM (COLO 205): 28%; inhibition of growth at 10 µM (SNB-19): 26%
Cc1ccc(-c2cn3nc(N)c(/N=N/c4ccc(S(N)(=O)=O)cc4)c3[nH]2)cc1 | 69% | 87% | 52% | 62% | 23% | 37% | 46% | 60% | 28% | 40% | 56% | 63% | 38% | 60% | 79% | 80% | 60% | 53% | 44% | 47% | inhibition of growth at 10 µM (SK-OV-3): 77%; inhibition of growth at 10 µM (SF-295): 29%; inhibition of growth at 10 µM (UACC-257): 20%; inhibition of growth at 10 µM (NCI-H226): 27%; inhibition of growth at 10 µM (HCT-15): 65%; inhibition of growth at 10 µM (OVCAR-8): 47%; inhibition of growth at 10 µM (NCI-H23): 34%; inhibition of growth at 10 µM (COLO 205): 24%; inhibition of growth at 10 µM (SNB-19): 24%
Nc1nn2cc(-c3ccccc3)[nH]c2c1/N=N/c1ccc(S(N)(=O)=O)cc1 | 63% | 92% | 71% | 67% | 35% | 61% | 63% | 74% | 45% | 54% | 93% | 87% | 55% | 72% | 91% | 85% | 69% | 52% | 69% | 72% | inhibition of growth at 10 µM (SK-OV-3): 87%; inhibition of growth at 10 µM (SF-295): 52%; inhibition of growth at 10 µM (UACC-257): 31%; inhibition of growth at 10 µM (NCI-H226): 47%; inhibition of growth at 10 µM (HCT-15): 77%; inhibition of growth at 10 µM (OVCAR-8): 63%; inhibition of growth at 10 µM (NCI-H23): 54%; inhibition of growth at 10 µM (COLO 205): 55%; inhibition of growth at 10 µM (SNB-19): 40%
